Measurements as given in paper PMC6499389 (European journal of medicinal chemistry, 2019).
Where two headings read alike, the source gives them in different places.

Tests used:
[1] = biological target: T1, hTopo I (Homo sapiens, UniProt P11387); experiment: Relaxation assay for hTopo I; assay type: biochemical; settings: for fold lower activity (loss in hTopo I inhibition) than 5a: relative to 5a; for fold lower activity (loss in hTopo I inhibition) than 5a / fold lower activity (loss in hTopo I inhibition) than 217: from relaxation assay IC50; for fold lower activity (loss in hTopo I inhibition) than 217: relative to 217
T1 sequence (P11387 1-765): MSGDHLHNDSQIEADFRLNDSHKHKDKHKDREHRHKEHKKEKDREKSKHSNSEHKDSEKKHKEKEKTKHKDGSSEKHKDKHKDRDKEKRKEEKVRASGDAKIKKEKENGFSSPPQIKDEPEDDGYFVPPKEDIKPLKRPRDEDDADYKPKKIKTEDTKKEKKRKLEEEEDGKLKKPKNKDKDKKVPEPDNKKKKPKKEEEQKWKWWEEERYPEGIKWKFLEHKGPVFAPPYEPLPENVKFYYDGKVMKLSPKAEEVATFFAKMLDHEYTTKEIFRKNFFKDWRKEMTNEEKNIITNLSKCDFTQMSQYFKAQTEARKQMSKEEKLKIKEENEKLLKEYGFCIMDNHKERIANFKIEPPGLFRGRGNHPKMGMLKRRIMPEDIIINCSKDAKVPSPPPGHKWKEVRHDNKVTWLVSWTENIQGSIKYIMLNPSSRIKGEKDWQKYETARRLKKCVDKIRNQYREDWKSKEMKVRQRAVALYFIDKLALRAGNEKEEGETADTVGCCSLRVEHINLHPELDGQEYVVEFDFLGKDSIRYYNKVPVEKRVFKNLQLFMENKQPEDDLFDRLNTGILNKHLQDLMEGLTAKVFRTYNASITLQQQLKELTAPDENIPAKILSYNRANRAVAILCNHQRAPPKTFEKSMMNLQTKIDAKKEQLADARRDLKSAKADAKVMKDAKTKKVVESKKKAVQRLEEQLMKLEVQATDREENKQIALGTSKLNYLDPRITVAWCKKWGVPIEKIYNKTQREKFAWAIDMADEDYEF
Procedure, shortened: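 Supercoiled pBR322 (0.3 μg) was relaxed by 1 unit of commercial human Topo I. Buffer: 50 mM Tris-HCl pH 7.5, 100 mM NaCl, 10 mM MgCl2, 1 mM DTT, 50 μg/ml BSA, plus varied test compound concentrations. Incubation was 15 min at 37°C, stopped with 25 mM EDTA. Products ran on 1.2% agarose, 2 V/cm, 15 h, TAE, then were ethidium-stained and imaged. IC50 came from band quantification.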

[2] = system: calf thymus DNA (Ct-DNA); settings: ref Previous studies; cited from earlier work
[3] = system: colon cancer (HT-29) xenograft; settings: HT-29 xenograft model, mice; cited from earlier work
[4] = system: 27-bp sequence d(CCTTACGTGCATAGTCATTCATGACCG) of dsDNA; experiment: DNA binding assay; settings: compound 25 μM
[5] = system: calf thymus DNA (Ct-DNA); experiment: DNA binding assay; settings: several ratios of DNA to FQ

Compound: O=C(O)c1cn(Cc2ccc(-c3ccccc3)cc2)c2cc(N3C[C@H]4CCNC[C@H]4C3)c(F)cc2c1=O [091/5k, 1-([1,1′-biphenyl]-4-ylmethyl)-6-fluoro-7-((3aS,7aS)-hexahydro-1H-pyrrolo[3,4-c]pyridin-2(3H)-yl)-4-oxo-1,4-dihydroquinoline-3-carboxylic acid]
- fold lower activity (loss in hTopo I inhibition) than 5a [1]: 4 fold
- fold more active than 5f ([1]; relative to C7 N-methyl AMP analog 5f): ~3 fold

Compound: COc1c(N2CC[C@@H](CN)C2)c(F)cc2c(=O)c(C(=O)O)cn(Cc3cc(-c4ccccc4)no3)c12 [294B/7b, (S)-7-(3-(aminomethyl)pyrrolidin-1-yl)-6-fluoro-8-methoxy-4-oxo-1-((3-phenylisoxazol-5-yl)methyl)-1,4-dihydroquinoline-3-carboxylic acid]
- fold lower activity (loss in hTopo I inhibition) than 217 [1]: ≥ 7 fold

Compound: CN[C@@H]1CCN(c2c(F)cc3c(=O)c(C(=O)O)cn(Cc4ccc(-c5ccccc5)cc4)c3c2OC)C1 [228/4e, (R)-1-([1,1′-biphenyl]-4-ylmethyl)-6-fluoro-8-methoxy-7-(3-(methylamino)pyrrolidin-1-yl)-4-oxo-1,4-dihydroquinoline-3-carboxylic acid]
- fold lower activity (loss in hTopo I inhibition) than 217 [1]: about 2 fold

Compound: N[C@@H]1CCN(c2cc3c(cc2F)c(=O)c(C(=O)O)cn3Cc2ccc(-c3ccccc3)cc2)C1 [117/5g, (R)-1-([1,1′-biphenyl]-4-ylmethyl)-7-(3-aminopyrrolidin-1-yl)-6-fluoro-4-oxo-1,4-dihydroquinoline-3-carboxylic acid]
- fold lower activity (loss in hTopo I inhibition) than 5a [1]: 4 fold

Compound: CCn1cc(C(=O)O)c(=O)c2cc(F)c(N3CCNCC3)cc21 [Norfloxacin]
- bathochromic shift upon addition of Ct-DNA [2]: an observed bathochromic shift
- fluorescence quenching upon addition of Ct-DNA [2]: significant quenching

Compound: COc1c(N2CC[C@@H](CN)C2)c(F)cc2c(=O)c(C(=O)O)cn(Cc3ccc(-n4cccn4)cc3)c12 [292B/7a, (S)-1-(4-(1H-pyrazol-1-yl)benzyl)-7-(3-(aminomethyl)pyrrolidin-1-yl)-6-fluoro-8-methoxy-4-oxo-1,4-dihydroquinoline-3-carboxylic acid]
- fold lower activity (loss in hTopo I inhibition) than 217 [1]: ≥ 7 fold

Compound: O=C(O)c1cn(Cc2ccc(-n3cccn3)cc2)c2cc(NC[C@@H]3CCNC3)c(F)cc2c1=O [298B/9e, (R)-1-(4-(1H-pyrazol-1-yl)benzyl)-6-fluoro-4-oxo-7-((pyrrolidin-3-ylmethyl)amino)-1,4-dihydroquinoline-3-carboxylic acid]
- IC50 [1]: > 200 µM

Compound: COc1c(N2CC[C@@H](CN)C2)c(F)cc2c(=O)c(C(=O)O)cn(Cc3ccc(-c4ccccc4)cc3)c12 [Compound 217]
- inhibition of proliferation of colon cancer in vivo [3]: inhibited the proliferation of colon cancer in vivo as well as fluorouracil
- bathochromic shift upon addition of 27-bp dsDNA [4]: a bathochromic shift was not observed
- fluorescence quenching upon addition of 27-bp dsDNA ([4]; dsDNA 0–200 μM, n=3): quenched in a concentration-dependent manner
- fluorescence quenching upon addition of Ct-DNA [5]: Modest fluorescence quenching
- bathochromic shift upon addition of Ct-DNA ([5]; fluoroquinolone 25 μM, Ct-DNA 0 or 400 μM): no bathochromic shift was observed

Compound: COc1c(N2CC[C@@H](CN)C2)c(F)cc2c(=O)c(C(N)=O)cn(Cc3ccc(-c4ccccc4)cc3)c12 [251/3b, (S)-1-([1,1′-biphenyl]-4-ylmethyl)-7-(3-(aminomethyl)pyrrolidin-1-yl)-6-fluoro-8-methoxy-4-oxo-1,4-dihydroquinoline-3-carboxamide]
- fold lower activity (loss in hTopo I inhibition) than 217 [1]: 3- to 7 fold

Compound: CNC(=O)c1cn(Cc2ccc(-c3ccccc3)cc2)c2c(OC)c(N3CC[C@@H](CN)C3)c(F)cc2c1=O [242/3a, (S)-1-([1,1′-biphenyl]-4-ylmethyl)-7-(3-(aminomethyl)pyrrolidin-1-yl)-6-fluoro-8-methoxy-N-methyl-4-oxo-1,4-dihydroquinoline-3-carboxamide]
- fold lower activity (loss in hTopo I inhibition) than 217 [1]: 3- to 7 fold

Compound: COc1c(N2CC[C@@H](N)C2)c(F)cc2c(=O)c(C(=O)O)cn(Cc3ccc(-c4ccccc4)cc3)c12 [226/4d, (R)-1-([1,1′-biphenyl]-4-ylmethyl)-7-(3-aminopyrrolidin-1-yl)-6-fluoro-8-methoxy-4-oxo-1,4-dihydroquinoline-3-carboxylic acid]
- fold lower activity (loss in hTopo I inhibition) than 217 [1]: more than 3 fold

Compound: COc1c(N2CC[C@@H](CN)C2)c(F)cc2c(=O)c(C(=O)O)cn(Cc3ccc4ccccc4c3)c12 [Compound 227]
- inhibition of proliferation of colon cancer in vivo [3]: exhibited activity but was not as effective as 217

Compound: O=C(O)c1cn(Cc2ccc(-n3cccn3)cc2)c2cc(N3C[C@H]4CCNC[C@H]4C3)c(F)cc2c1=O [300B/9c, 1-(4-(1H-pyrazol-1-yl)benzyl)-6-fluoro-7-((3aS,7aS)-hexahydro-1H-pyrrolo[3,4-c]pyridin-2(3H)-yl)-4-oxo-1,4-dihydroquinoline-3-carboxylic acid]
- fold improvement of hTopo I inhibition compared to 9a ([1]; relative to 9a): 2 fold

Compound: NC[C@@H]1CCN(c2ccc3c(=O)c(C(=O)O)cn(Cc4ccc(-c5ccccc5)cc4)c3c2)C1 [086B/6a, (S)-1-([1,1′-biphenyl]-4-ylmethyl)-7-(3-(aminomethyl)pyrrolidin-1-yl)-4-oxo-1,4-dihydroquinoline-3-carboxylic acid]
- fold lower activity (loss in hTopo I inhibition) than 5a [1]: ~4 fold
- fold lower activity than its cognate C6-fluorine analog 7a ([1]; relative to 7a as printed): 4 fold

Compound: O=C(O)c1cn(Cc2ccc(-c3ccccc3)cc2)c2cc(N3CC4CNCC4C3)c(F)cc2c1=O (stereo not drawn) [089/5l, 1-([1,1′-biphenyl]-4-ylmethyl)-6-fluoro-7-(hexahydropyrrolo[3,4-c]pyrrol-2(1H)-yl)-4-oxo-1,4-dihydroquinoline-3-carboxylic acid]
- fold lower activity (loss in hTopo I inhibition) than 5a [1]: 2 fold

Compound: CN[C@@H]1CCN(c2cc3c(cc2F)c(=O)c(C(=O)O)cn3Cc2ccc(-c3ccccc3)cc2)C1 [118/5h, (R)-1-([1,1′-biphenyl]-4-ylmethyl)-6-fluoro-7-(3-(methylamino)pyrrolidin-1-yl)-4-oxo-1,4-dihydroquinoline-3-carboxylic acid]
- fold lower activity (loss in hTopo I inhibition) than 5a [1]: 2 fold

Compound: COc1c(N2CC[C@@H](CN)C2)c(F)cc2c(=O)c(C(=O)O)cn(Cc3ccc(-c4ccc(F)cc4)cc3)c12 [277/7c, (S)-7-(3-(aminomethyl)pyrrolidin-1-yl)-6-fluoro-1-((4′-fluoro-[1,1′-biphenyl]-4-yl)methyl)-8-methoxy-4-oxo-1,4-dihydroquinoline-3-carboxylic acid]
- fold lower activity (loss in hTopo I inhibition) than 217 [1]: 2 fold
